Tn7 DDE FP: DD(E)-Tn7 binding inhibition, primary FP screen | P02675 | FP displacement of FITC-Tn7 peptide from fibrin DD(E); 0% = median of compound wells per plate | inhibition, % at 8.3 µM | 0.13% of 370,000 active | AID 720508;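 active means inhibition above the mean of compounds falling within the control limits plus 3 SD of them, cut at about 14% in these data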
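Assay system: Fibrin-DD(E) protein isolated from polymerized human fibrin clots; read-out basis: percent inhibition; medium: Tris/NaCl/CaCl2 buffer, pH 7.8; signal: FP measurement; incubation: 10 min plus 3 h, room temperature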
Tn6 DDE FP: inhibitors of Tn6 peptide binding to human fibrin DD(E); P02675; Fibrin DD(E) TRITC-Tn6 fluorescence polarization displacement; inhibition, % at 8.3 µM; 0.21% of 370,000 active;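 active means inhibition above a per-campaign cutoff: mean of compounds within control limits plus 3 SD, cut at about 15% in these data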
ASAP1 GAP inh: blocks human ASAP1-stimulated Arf1 GTP hydrolysis; inhibition, % at 16.5 µM; 0.19% of 360,000 active; Q9ULH1; AID 624377; GDP FP detection; in the data active means inhibition above about 25%
Target sequence (Q9ULH1 325-724 limits assumed): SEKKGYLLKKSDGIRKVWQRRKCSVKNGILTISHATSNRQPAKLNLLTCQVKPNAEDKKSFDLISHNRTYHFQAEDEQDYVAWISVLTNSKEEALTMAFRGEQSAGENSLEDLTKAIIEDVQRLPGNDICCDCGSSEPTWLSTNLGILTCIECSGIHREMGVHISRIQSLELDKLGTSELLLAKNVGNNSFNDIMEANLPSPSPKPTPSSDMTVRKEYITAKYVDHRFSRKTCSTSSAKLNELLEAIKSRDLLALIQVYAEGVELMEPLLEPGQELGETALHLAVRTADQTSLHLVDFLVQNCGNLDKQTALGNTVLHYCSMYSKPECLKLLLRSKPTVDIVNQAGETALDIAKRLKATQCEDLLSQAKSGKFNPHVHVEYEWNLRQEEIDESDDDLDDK
ARFGAP1 inh: inhibits rat ARF GTPase activating protein 1 | Q62848 | Arfgap1-stimulated ARF1 GTP hydrolysis, GDP FP detection | inhibition, % at 16.5 µM | 0.26% of 360,000 active | AID 651572;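 active means inhibition above a per-plate limit, mean inhibition of low control wells plus 3 SD, cut at about 25% in these data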
Target sequence (Q62848 1-136 limits assumed): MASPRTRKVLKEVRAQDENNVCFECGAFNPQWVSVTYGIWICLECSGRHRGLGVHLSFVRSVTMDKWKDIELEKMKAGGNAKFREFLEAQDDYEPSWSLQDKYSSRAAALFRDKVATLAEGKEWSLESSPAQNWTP
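Material: rat Arfgap1 catalytic domain, aa 1-136; also added: human ARF1(Δ1-17)-GTP substrate; compound dosing: one concentration, 16.5 µM, DMSO 1.26%; incubation: GTP hydrolysis reaction 2 h at 25 °C; measured by: Tracer-displacement fluorescence polarization with EDTA stop, 620/688 nm; evaluation: % inhibition from polarization; repeats: one replicate per compound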
DDE Tn6 FP ctr: counter-screen for inhibitors of Tn6 peptide binding to fibrin DD(E) | shares compounds with Tn6 DDE FP | TRITC-Tn6 fluorescence polarization displacement; 0% = median of compound wells, not DMSO | inhibition, % at 8.3 µM | 2% of 680 active | AID 720621;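 active means inhibition above the mean of test compounds lying between the control limits plus 3 SD of those, cut at about 14% in these data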
DDE Tn6 confirm: confirmation of inhibitors of Tn6 binding to human fibrin DD(E) | shares compounds with Tn6 DDE FP | FP displacement of TRITC-Tn6 peptide from DD(E); 0% = per-plate median of test wells | inhibition, % at 8.3 µM | 10% of 680 active;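 active means inhibition above the mean of compounds lying within the control limits plus 3 SD, cut at about 16% in these data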
Hits are given with their value; – = inactive; · = no result shown; + = active, no number. Most compounds without a hit are left out; they make up all but 0.74% or so of the library.

SMILES	Tn7 DDE FP	Tn6 DDE FP	ASAP1 GAP inh	ARFGAP1 inh	DDE Tn6 FP ctr	DDE Tn6 confirm
COc1cc(/C=C(/C#N)c2nc3ccccc3[nH]2)ccc1OCc1ccc(C(=O)O)o1	–	–	–	–	·	·
COc1ccc(C(=O)N(Cc2ccccc2)c2cccc(C)c2)cc1	–	17	–	–	–	–
COc1ccc(NC(=O)c2oc3ccccc3c2NC(=O)c2ccc(OC)c(OC)c2)c(OC)c1	–	–	–	–	·	·
O=C([C@@H]1C[C@H]1c1ccccc1)N1CC[C@H]2[C@H](CCCN2Cc2ccccc2)C1	–	–	·	·	·	·
CCCCN(C(=O)c1ccc(Cl)c(S(=O)(=O)N2CCOCC2)c1)c1c(N)n(CCC)c(=O)[nH]c1=O	–	17	–	–	–	–
CCOC(=O)C1CCCN(c2c(NCCCN(C)Cc3ccccc3)c(=O)c2=O)C1 (stereo unspecified)	–	–	–	–	·	·
c1ccc2cc(Cn3ccc4ccc(-c5ccc6cc[nH]c6c5)cc43)ccc2c1	–	–	·	·	·	·
Cc1cccc(-c2cccc3c4c([nH]c23)[C@@H]2C[C@H](N(C)C(=O)OCc3ccccc3)[C@H]([C@H](C)O)CN2CC4)c1	–	–	·	·	·	·
Cc1cccc(NC(=S)NCc2ccc3c(c2)cc(C)n3C)c1C	–	23	–	–	–	–
CC1(C(=O)NS(=O)(=O)c2cccs2)CCN1C(=O)CCc1ccc(Cl)cc1Cl (stereo unspecified)	–	16.9	–	–	–	–
Cc1cc(C)c2c(N)c(C(=O)Nc3ccccc3Cl)sc2n1	–	18	–	–	–	–
CCOC(=O)[C@]12CCCC=C1N(CCCOC)C(=O)[C@@H]2CC(=O)NCc1cccc(C(F)(F)F)c1	–	–	·	·	·	·
CC(C)(C)NC(=O)[C@H](c1cccnc1)N(C(=O)c1ccco1)c1ccc(C(C)(C)C)cc1	–	–	·	·	·	·
Cc1cc(NC(=O)c2ccc(NS(=O)(=O)c3ccc(F)cc3)cc2)no1	–	17	·	·	–	–
COc1ccc(Cl)c(Cn2c(NCCCO)nc3c2c(=O)n(C)c(=O)n3C)c1	–	17	–	–	–	–
O=C(CSc1ccc(-c2nc3ccccc3[nH]2)cn1)Nc1ccc(S(=O)(=O)NC2CC2)cc1	–	182.5	–	–	–	–
Cc1ccc(C2NC(=O)c3c(sc4c3CCN(C)C4)N2)s1 (stereo unspecified)	–	17.9	–	–	–	–
CC1(C)CC(=O)C2=C(C1)N1C(=C(C#N)C2c2ccccc2Cl)N=C(N)c2ccccc21 (stereo unspecified)	–	17.0	–	–	–	–
CCC(c1nnnn1-c1ccc2c(c1)OCCO2)N1CCc2ccccc2C1 (stereo unspecified)	–	–	–	–	·	·
CCC(=O)NC(Nc1sc2c(c1C(=O)OC)CCN(C)C2)(C(F)(F)F)C(F)(F)F	–	17	–	–	–	–
CCCN1CCS(=O)(=O)N(Cc2cn(Cc3ccc(Cl)cc3)nn2)C(C(=O)OC)C1 (stereo unspecified)	–	–	·	·	·	·
CN(Cc1ccccc1)Cc1c[nH]c2ccccc12	–	16.6	–	–	–	–
COc1ccc(CNC(=O)O[C@H]2CC[C@@]34CCCN3C(=O)CCC[C@H]4C2)cc1OC	–	–	·	·	·	·
CCCCNC(=O)CCC(=O)Nc1ccc2nc(N3CCOCC3)cc(C)c2c1	–	–	–	–	·	·
Cc1cc2c(N)cccc2nn1	–	+	–	–	–	17.6
SMILES	Tn7 DDE FP	Tn6 DDE FP	ASAP1 GAP inh	ARFGAP1 inh	DDE Tn6 FP ctr	DDE Tn6 confirm
Cc1ccc(NC(=O)C(C)Sc2nnc(C)n2C)cc1 (stereo unspecified)	–	15.5	–	–	–	–
CC(=O)c1cc(-c2ccc(-c3ccccc3)c(F)c2)c(=O)n2c1CCC2	–	–	·	·	·	·
CC(C)(C)OC(=O)N1CCC(c2ccc[nH]2)(c2c[nH]c3ccccc23)CC1	–	–	·	·	·	·
COc1ccc(NC(=O)Cn2cnc3c(cnn3-c3ccc(C)c(C)c3)c2=O)c(OC)c1	–	15.9	–	–	–	–
Cc1ccccc1C(C(=O)NCc1ccco1)N(CC1CCCO1)C(=O)Cn1nnc2ccccc21 (stereo unspecified)	–	19	–	–	–	–
COC(=O)[C@H](C(C)C)N(Cc1cn(Cc2ccc(C)cc2)nn1)S(=O)(=O)c1ccc(F)cc1Br	–	–	·	·	·	·
O=C(c1coc(=O)c(Br)c1)N1CCOCC1	–	18	–	–	–	–
O=c1[nH]nc(CNc2ccc(O)cc2)c2ccccc12	–	15.7	–	–	–	–
C=C(C)C(=O)N1CC2(CC(c3cccc(NC(=O)CC(c4ccccc4)c4ccccc4)c3)=NO2)C[C@H]1C(N)=O (stereo partly specified)	–	15.2	–	–	–	–
COc1ccc(OC)c(S(=O)(=O)N2CCCCC2C(=O)N2CCN(c3ccc(F)cc3)CC2)c1 (stereo unspecified)	–	–	·	·	·	·
COc1ccc(NC(=O)C(c2cc3c(cc2[N+](=O)[O-])OCO3)N(C)C)cc1 (stereo unspecified)	–	15.2	–	–	–	–
O=C1CCC[C@H]2C[C@H](NCc3cccc(I)c3)CC[C@]23CCCN13	–	–	·	·	·	·
CC1(C(=O)NS(=O)(=O)c2cccc(Cl)c2)CCN1C(=O)Cc1cc(F)ccc1F (stereo unspecified)	–	16.1	–	–	–	–
O=C(CN(Cc1ccco1)S(=O)(=O)c1ccccc1)N/N=C/c1cccc(O)c1	–	16	–	–	–	–
COc1ccc(OC)c(NCCN2C(=O)c3ccccc3C2=O)c1	–	–	–	–	·	·
CC(=O)c1cccc(NC(=O)c2ccc(-n3cncn3)c3ccoc23)c1	–	–	–	–	·	·
CCCCCCOc1ccc(N2C(=O)CC(N3CCN(C(=O)c4ccco4)CC3)C2=O)cc1 (stereo unspecified)	–	–	–	–	·	·
CC(C)CNc1cccc2c1S(=O)(=O)N(Cc1cn(Cc3cccc(C(F)(F)F)c3)nn1)Cc1ccccc1O2	–	–	·	·	·	·
Cc1ccc(-c2[nH]nc(N)c2N=Nc2cccc(Cl)c2C)cc1	–	17.5	–	–	–	–
CCCCC[C@@H](O)c1cc2ccccc2c(=O)o1	–	16	–	–	–	–
O=C(/C=C/c1cn(-c2ccccc2)nc1-c1ccccc1)Nc1ccc(C(=O)O)cc1	–	–	–	–	·	·
CCn1c2ccccc2c2cc(NC(=O)COC(=O)c3cc(F)cc(F)c3)ccc21	–	–	·	·	·	·
O=C(COC(=O)c1cc(-c2cccc3ccccc23)nc2ccccc12)NC1CCS(=O)(=O)C1 (stereo unspecified)	–	29.8	–	–	–	19.7
CC[C@H](CCCCCCCn1ccc2ccccc21)CCC(=O)N(c1ccccc1)c1ccccc1	–	–	·	·	·	·
CN1C(=O)NC(c2ccccc2[N+](=O)[O-])C2=C1CCCC2=O (stereo unspecified)	–	44.7	–	–	–	20.5

High-throughput results (PubChem)
